Rows were chosen to be rich in hits. Some 3.5% of all compounds tested hit in one or more screens of this group.
PAFAH1B3 inh: PAFAH1B3 enzyme inhibitors, primary screen, biochemical, fluorescence polarization, human; Platelet-activating factor acetylhydrolase IB subunit alpha1 (Homo sapiens), Q15102; recombinant PAFAH1B3, FP-rhodamine probe; inhibition, % at 3.39 µM; hit rate 0.28% among 340,000; AID 492972, 2010;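 active means inhibition above the screen-wide average of all tested compounds plus 3 SD, cut at about 25% in these data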
PAFAH2 inh: PAFAH2 enzyme inhibitors, primary screen, biochemical, fluorescence polarization, human; Platelet-activating factor acetylhydrolase 2, cytoplasmic (Homo sapiens), Q99487; recombinant PAFAH2, FP-rhodamine activity probe; hit rate 0.99% among 340,000; inhibition, % at 3.39 µM; AID 492956, 2010;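 active means inhibition above the mean over all tested compounds plus 3 SD, cut at about 30% in these data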;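 further: inhibitors block probe labeling of enzyme so polarization drops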
PAFAH1B2 inh: PAFAH1B2 enzyme inhibitors, primary screen, biochemical, fluorescence polarization, human; AID 492953, 2010; inhibition, % at 3.39 µM; hit rate 1.2% among 340,000; recombinant PAFAH1B2, FP-rhodamine activity probe;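 active means inhibition above the mean of all tested compounds plus 3 SD, cut at about 24% in these data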
pPAFAH inh: pPAFAH enzyme inhibitors, primary screen, biochemical, fluorescence polarization, human; Platelet-activating factor acetylhydrolase (Homo sapiens), Q13093; recombinant pPAFAH, FP-rhodamine probe fluorescence polarization; inhibition, % at 3.39 µM; hit rate 1.5% among 330,000;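 active means inhibition above the mean inhibition across the screen plus 3 SD, cut at about 25% in these data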;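 further: inhibitors block binding of the rhodamine activity-based probe so polarization drops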
Apaf1 inhib: inhibitors of human Apaf-1 apoptosome, primary screen, biochemical, DEVD-Rh110 fluorescence, uHTS; inhibition, % at 20 µM; reconstituted apoptosome caspase-3 activity; hit rate 0.71% among 330,000; active means inhibition of at least 40% at 20 µM
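System: Apoptosome proteins | Medium: Hepes pH 7.5 with detergent and BSA | Also added: Cytochrome c trigger plus (Z-DEVD)2-Rh110 caspase-3 substrate | Incubation: 30 min compound preincubation, 50 min activation, room temperature | Detection: Rhodamine 110 fluorescence at Ex 480/Em 540 nm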
PREPL inhibitor: PREPL enzyme inhibitors, primary screen, biochemical, fluorescence polarization; AID 2751, 2010; inhibition, % at 5.96 µM; hit rate 0.68% among 320,000; Prolyl endopeptidase-like (Homo sapiens), Q4J6C6; recombinant PREPL, fluorescence polarization activity-based probe; in the data active means inhibition above about 43%
Of the large screens only hits and unclear results are named; the others gave an inactive call.

COc1ccc(/C=N/Nc2nc3ccccc3[nH]2)cc1OC	none
S=C(NCCc1ccc(Cl)cc1)NC1CC1	PAFAH1B2 inh 42
N/C(=N\NC(=O)c1sccc1OCc1ccc(Cl)cc1Cl)c1ccccn1	none
CCCCCCc1cc2cc(S(=O)(=O)c3ccc(F)c(Cl)c3)c(=O)oc2cc1O	pPAFAH inh 33
O=C(COC(=O)c1ccc2ncsc2c1)NCc1cccc(Cl)c1	none
CC(C)NC(=O)NC(=O)COC(=O)c1ccc(S(=O)(=O)Nc2ccccc2)cc1	pPAFAH inh 25
CCN(c1ccccc1)S(=O)(=O)c1ccc(Cl)c(NC(=O)COC(=O)c2ccc(O)cc2)c1	PAFAH2 inh 67, pPAFAH inh 34
O=C(Nc1cccc(-c2nc3ccccc3c(=O)o2)c1)c1ccccc1	none
Cc1ccc(N2C(=O)[C@@H]3[C@H](C2=O)C2c4ccccc4C=CN2[C@@H]3C(=O)c2ccco2)c(C)c1 (some centres undefined)	Apaf1 inhib 87.0
COC(=O)CCC(=O)OC1(C)C(=O)C2=CN(CCCCO)C(c3ccc(OC)cc3)=CC2=C(Br)C1=O (centres undefined)	Apaf1 inhib 80, PREPL inhibitor 55 (no result: PAFAH1B3 inh, PAFAH2 inh, PAFAH1B2 inh)
CN(Cc1ccc(F)cc1)C(=O)c1ccc(NS(=O)(=O)c2ccccc2)cc1	none
CCN(Cc1ccccc1)S(=O)(=O)c1c[nH]c(C(=O)OC)c1	none
CC1CCCC(C)N1C(=O)COC(=O)c1ccc(Br)o1 (centres undefined)	none
O=C1C=CC(=O)c2c(O)c(CO)c(CO)c(O)c21	PAFAH1B3 inh 49.5, PAFAH2 inh 68.4, PAFAH1B2 inh 25.3 (no result: pPAFAH inh, Apaf1 inhib, PREPL inhibitor)
O=C(NCc1cccnc1)/C(=C\c1ccc(-c2cccc(Cl)c2)o1)S(=O)(=O)c1ccccc1	pPAFAH inh 26.1 (no result: Apaf1 inhib)
Cc1cc(=O)oc2cc(OCC(=O)N3CC[C@@]4(O)CCCC[C@H]4C3)ccc12	none
O=C(OCc1nnc(-c2ccccc2)o1)c1ccc(-n2cnnn2)cc1	none
Cc1ccc(CS/C(Nc2ccccc2C)=C(\C#N)C(=O)NCc2ccco2)c(C)c1	pPAFAH inh 28
C[C@H]1CN([C@@H](C)CO)C(=O)c2cccc(NC(=O)Nc3ccc(C(F)(F)F)cc3)c2O[C@H]1CN(C)C	pPAFAH inh 30
O=C(Nc1ccc(Cl)c(S(=O)(=O)N2CCCC2)c1)c1nn(CCO)c(=O)c2ccccc12	none (no result: pPAFAH inh, PREPL inhibitor)
NS(=O)(=O)c1ccc(CCNc2ncnc3c2c(-c2ccccc2)cn3-c2ccc(F)cc2)cc1	pPAFAH inh 26.8
CC(C)C(NC(=O)C12CC3CC(CC(C3)C1)C2)C(=O)O (centres undefined)	PAFAH1B2 inh 26
CCCC(=O)O/N=C(\c1ccccc1)c1ccncc1	none
C/C(CC(=O)Nc1ccc2ccccc2c1)=N\NC(=O)c1cnccn1	none
O=C(Nc1ccccc1C(=O)O)c1cc(S(=O)(=O)Nc2cccc(F)c2)ccc1Cl	pPAFAH inh 31
CCCC[C@@H]1C=C(C(=O)O)[C@H](c2ccc(Cl)c(Cl)c2)N1S(=O)(=O)c1ccc(C)cc1	PAFAH1B2 inh 25.9
COc1ccc(-n2cc(-c3ccccc3)c3c(NN4CCOCC4)ncnc32)cc1	none
Cc1c(C#N)c(O)[nH]c(=O)c1N=Nc1ccc(Cl)c(C(=O)O)c1	none
O=C(NCC(c1cccs1)N1CCOCC1)C1CCN(S(=O)(=O)c2ccccc2C(F)(F)F)CC1 (centres undefined)	none
O=C(COc1c(Br)cc(Br)c2cccnc12)Nc1ccccc1F	pPAFAH inh 30
CC(C)NC(=O)NC(=O)COC(=O)c1ccc(OC(F)(F)F)cc1	none
Cc1ccc(S(=O)(=O)N2[C@@H](c3ccc(Cl)cc3)C(C(=O)O)=C[C@H]2C(C)(C)C)cc1	PAFAH1B2 inh 51.1
Nc1nonc1N/N=C\c1ccccc1	none
Nc1ccc(SCc2cccnc2)cc1	none
O=C(CCCCl)NC1=NN(c2ccccc2)C(=O)C1	none (no result: Apaf1 inhib)

Bioassay records from PubChem BioAssay.
